Experimental data: ChEMBL document CHEMBL3822361, “Novel 1,6-naphthyridin-2(1H)-ones as potential anticancer agents targeting Hsp90” (Eur J Med Chem, 2016)
Each block holds one compound with its values, some of them ahead of it. The source made the active and inactive calls. No cut-off for these calls is given here.

How the values were obtained:
[1] = test system: MDA-MB-468; test: Antiproliferative activity against human MDA-MB-468 cells measured after 48 hrs by MTT assay; format: functional, cell-based; details: MDA-MB-468, 48 h
Method in brief: (§1)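 Cells grown in DMEM with 2 mM L-glutamine, penicillin/streptomycin and 5% FBS at 37 °C, 5% CO2; seeded 6000/well in 96-well plates, attached 24 h. Compounds added over a concentration range in DMSO (1% final), 48 h. MTT (2.5 mg/mL in PBS) added for 3.5 h, formazan dissolved in DMSO, OD 570 nm. Growth relative to 1% DMSO; IC50 from separate triplicate experiments.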

[2] = test system: MCF7; test: Antiproliferative activity against human MCF7 cells measured after 48 hrs by MTT assay; format: functional, cell-based; details: MCF7, 48 h; method in brief: as §1
[3] = test system: MDA-MB-468; test: Induction of apoptosis in human MDA-MB-468 cells at 2 uM measured after 48 hrs by Annexin V-FITC/propidium iodide staining-based flow cytometry; format: functional, cell-based
Method in brief: (§2)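 Cells incubated 24 h at 37 °C, 5% CO2, then given compounds in DMSO (1% final) for 48 h. Floating and trypsinized adherent cells pooled, PBS-washed, stained with annexin V-FITC plus propidium iodide in binding buffer, 15 min on ice in the dark. Flow cytometry, ≥10 000 events per sample; annexin V-positive cells scored as apoptotic.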

[4] = test system: MDA-MB-468; test: Effect on cell cycle distribution in human MDA-MB-468 cells assessed as accumulation at G2/M-phase at 2 uM measured after 48 hrs by propidium iodide staining-based flow cytometry; format: functional
Method in brief: (§3)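 MDA-MB-468 seeded 40,000/well in 24-well plates, 24 h at 37 °C, 5% CO2, then treated 48 h with compounds in DMSO (1% final). Cells trypsinized, washed in PBS, fixed in 70% ethanol, rehydrated in PBS, stained with propidium iodide in PBS. Phase distribution (G1, S, G2/M, polyploid, subG1) read by flow cytometry.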

[5] = target: T1, Heat shock protein HSP90 (Homo sapiens) (UniProt P07900+P08238); test: Inhibition of HSP90 in human MCF7 cells assessed as Raf-1 protein degradation at 1.5 times IC50 measured after 48 hrs by western blot analysis; format: cell-based
Method in brief: (§4)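 Cells seeded in 6-well plates, 24 h at 37 °C, 5% CO2, then exposed 48 h to compound or 17-AAG in DMSO (1% final) or to vehicle. Lysed 2 h on ice in buffer with protease and phosphatase inhibitors, sonicated, protein measured by BCA. Equal protein run on SDS-PAGE, moved to PVDF, primary antibodies overnight at 4 °C, HRP secondary 1 h, ECL chemiluminescence.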

[6] = target: T1, Heat shock protein HSP90 (Homo sapiens); test: Inhibition of HSP90 in human MCF7 cells assessed as ER-alpha protein degradation at 1.5 times IC50 measured after 48 hrs by western blot analysis; format: cell-based; method in brief: as §4
[7] = test system: MCF7; test: Effect on actin level in human MCF7 cells at 1.5 times IC50 measured after 48 hrs by western blot analysis; format: cell-based; details: mcf7, 48 h; method in brief: as §4
[8] = target: T1, Heat shock protein HSP90 (Homo sapiens); test: Inhibition of HSP90 in human MDA-MB-468 cells assessed as Raf-1 protein degradation at 1.5 times IC50 measured after 48 hrs by western blot analysis; format: cell-based; method in brief: as §4
[9] = test system: MDA-MB-468; test: Effect on actin level in human MDA-MB-468 cells at 1.5 times IC50 measured after 48 hrs by western blot analysis; format: cell-based; details: mda-mb-468, 48 h; method in brief: as §4
[10] = test system: MCF7; test: Effect on HSP90 level in human MCF7 cells at 1.5 times IC50 measured after 48 hrs by western blot analysis; format: cell-based; details: mcf7, 48 h; method in brief: as §4
[11] = test system: MDA-MB-468; test: Effect on HSP90 level in human MDA-MB-468 cells at 1.5 times IC50 measured after 48 hrs by western blot analysis; format: cell-based; details: mda-mb-468, 48 h; method in brief: as §4
[12] = target: T1, Heat shock protein HSP90 (Homo sapiens); test: Inhibition of HSP90 in human MCF-7 cells assessed as ER-alpha protein degradation at 1.5 times IC50 measured after 48 hrs by western blot analysis
[13] = target: T1, Heat shock protein HSP90 (Homo sapiens); test: Inhibition of HSP90 in human MCF7 cells assessed as induction of prosurvival heat shock response at 1.5 times IC50 measured after 48 hrs by Western blot analysis; format: cell-based; method in brief: as §4
[14] = test system: MDA-MB-468; test: Induction of apoptosis in human MDA-MB-468 cells at 4 uM measured after 48 hrs by Annexin V-FITC/propidium iodide staining-based flow cytometry; format: functional, cell-based; method in brief: as §2
[15] = test system: MDA-MB-468; test: Effect on cell cycle distribution in human MDA-MB-468 cells assessed as accumulation at G2/M-phase at 4 uM measured after 48 hrs by propidium iodide staining-based flow cytometry; format: functional; method in brief: as §3

SMILES: COc1ccc(C(=O)Nc2cc3cnc(NCCN4CCOCC4)cc3n(C)c2=O)cc1
IC50 [1]: > 100 µM | IC50 [2]: > 100 µM

SMILES: CCCNc1cc2c(cn1)cc(NC(=O)c1cccc(-c3ccccc3)c1)c(=O)n2C
IC50 [1]: 1.87 µM | IC50 [2]: 6 µM | Activity [3]: inactive | Activity [4]: Active | inhibition [5]: Active | inhibition [6]: Active | Activity [7]: Non-toxic | inhibition [8]: Active | Activity [9]: Non-toxic | Activity [10]: Non-toxic | Activity [11]: Non-toxic | inhibition [12]: Active

SMILES: Cn1c(=O)c(NC(=O)c2ccc(N)cc2)cc2cnc(NCCN3CCOCC3)cc21
IC50 [1]: > 100 µM | IC50 [2]: > 100 µM

SMILES: CN(C)CCNc1cc2c(cn1)cc(NC(=O)c1cccc(-c3ccccc3)c1)c(=O)n2C
IC50 [1]: 1.68 µM | IC50 [2]: 1.93 µM | Activity [3]: Active | Activity [4]: inactive | inhibition [13]: Active | inhibition [5]: Active | inhibition [6]: Active | Activity [7]: Non-toxic | inhibition [8]: Active | Activity [9]: Non-toxic | Activity [10]: Toxic | Activity [11]: Toxic | inhibition [12]: Active

SMILES: CN(C)CCNc1cc2c(cn1)cc(NC(=O)c1ccc(N)cc1)c(=O)n2C
IC50 [1]: 20.4 µM | IC50 [2]: 55.8 µM

SMILES: COc1ccc(C(=O)Nc2cc3cnc(N4CCN(C)CC4)cc3n(C)c2=O)cc1
IC50 [1]: 12.6 µM | IC50 [2]: 35.4 µM

SMILES: CO[C@@H]1[C@@H](OC(N)=O)[C@@H](O)[C@H](Oc2ccc3c(O)c(NC(=O)c4ccc(O)c(CC=C(C)C)c4)c(=O)oc3c2C)OC1(C)C [NOVOBIOCIN]
IC50 [1]: 338 µM | IC50 [2]: 293 µM

SMILES: CC(=O)Nc1cc2cnc(NCCN(C)C)cc2n(C)c1=O
IC50 [1]: > 100 µM | IC50 [2]: > 100 µM

SMILES: CN(C)CCNc1cc2c(cn1)cc(NC(=O)c1ccncc1)c(=O)n2C
IC50 [1]: 8.36 µM | IC50 [2]: 36.6 µM

SMILES: CN(C)CCNc1cc2c(cn1)cc(NC(=O)c1cc3ccccc3s1)c(=O)n2C
IC50 [1]: 3.57 µM | IC50 [2]: 12 µM | Activity [14]: Active | Activity [15]: Active | inhibition [5]: inactive | inhibition [6]: inactive | Activity [7]: Non-toxic | inhibition [8]: inactive | Activity [9]: Non-toxic | Activity [10]: Non-toxic | Activity [11]: Non-toxic | inhibition [12]: inactive

Second part, led by results:

IC50 [1]: > 100 µM | IC50 [2]: 4.47 µM
SMILES: Cn1c(=O)c(NC(=O)c2ccncc2)cc2cnc(NCCN3CCOCC3)cc21

IC50 [1]: 18.3 µM | IC50 [2]: 35.1 µM
SMILES: CN(C)CCNc1cc2c(cn1)cc(NC(=O)c1ccccc1)c(=O)n2C

IC50 [1]: 1.64 µM | IC50 [2]: 3.09 µM | inhibition [5]: Active | inhibition [6]: Active | inhibition [8]: Active | inhibition [12]: Active
SMILES: CN(C)CCNc1cc2c(cn1)cc(NC(=O)c1ccc(Cl)cc1)c(=O)n2C
Activity [3]: Active | Activity [4]: Active | Activity [7]: Non-toxic | Activity [9]: Non-toxic | Activity [10]: Non-toxic | Activity [11]: Non-toxic

IC50 [1]: > 100 µM | IC50 [2]: > 100 µM
SMILES: CC(=O)Nc1cc2cnc(NCCN3CCOCC3)cc2n(C)c1=O
